From ChEMBL document CHEMBL1124636, “3,4-Dihydro-2H-1-benzopyran-2-carboxylic acids and related compounds as leukotriene antagonists” (J Med Chem, 1989) come the findings set out here.

One may read the Inhibition as the relative decrease from the control value, in per cent. The low end stands for a response near the control, the high end for a response far below the control. One may read the inhibition as the drop in the measured response relative to a control, in per cent. Read a low inhibition as little suppression. One may read the inhibition in vivo as the drop in the measured response relative to a control, in per cent. Lower therefore signals a weak effect. For orientation: pIC50 means −log10 of the IC50, conventionally taken in molar units.

SMILES strings stand for the structures. pIC50: −log10 of the molar value.

Test [1] deals with Cysteinyl leukotriene receptor (Cavia porcellus). The test can be described thus: Inhibitory activity of compound to block binding of radiolabeled leukotriene D4 to receptor sites in homogenized guinea pig lung at 10 uM.
Test [2] deals with T1, Cysteinyl leukotriene receptor 1 (Cavia porcellus) (UniProt Q2NNR5).
T1 sequence (whole entry): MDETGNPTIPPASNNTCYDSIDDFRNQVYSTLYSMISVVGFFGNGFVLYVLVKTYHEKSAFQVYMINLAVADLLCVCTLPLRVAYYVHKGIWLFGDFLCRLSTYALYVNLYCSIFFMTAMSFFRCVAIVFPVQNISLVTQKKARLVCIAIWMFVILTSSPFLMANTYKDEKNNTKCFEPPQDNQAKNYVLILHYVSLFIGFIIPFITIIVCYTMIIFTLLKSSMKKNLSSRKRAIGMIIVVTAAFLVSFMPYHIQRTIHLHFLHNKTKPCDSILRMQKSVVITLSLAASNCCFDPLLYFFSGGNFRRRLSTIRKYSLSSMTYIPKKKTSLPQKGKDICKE
The test can be described thus: (§1) Inhibition of leukotriene D4 induced bronchoconstriction in anesthetized guinea pigs after intravenous administration at a dose of 10 mg/kg. The test is classed as functional, organism-based. Also on record: dose 10 mg/kg. In outline:
(§2)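 Male Hartley guinea pigs, 400–600 g, urethane 2 g/kg ip, jugular cannula, propranolol 0.1 mg/kg iv 5 min before challenge, succinylcholine 1.2 mg/kg iv, ventilated. Vehicle or drug iv 30 s before LTD4 25 µg/kg iv; tracheal pressure change.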

The subject of test [3] is Cavia porcellus. The description is as §1. The class given is functional. In outline:
as §2

In test [4] the test system is Cavia porcellus. The test can be described thus: (§3) Inhibition of leukotriene D4 induced bronchoconstriction in anesthetized guinea pigs after aerosol administration as 1% solution. The test is classed as functional. In outline: (§4)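 Guinea pigs given propranolol 0.1 mg/kg iv 5 min before 5-min ultrasonic nebulizer exposure to aqueous, NaOH-neutralized drug (% w/v) or distilled water, breathing spontaneously. LTD4 50 µg/kg iv 30 s after exposure; tracheal pressure change.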

Test [5] has as its target Dual specificity calcium/calmodulin-dependent 3',5'-cyclic nucleotide phosphodiesterase 1A (Bos taurus, UniProt P14100). The test can be described thus: Inhibition of bovine heart Phosphodiesterase 1A.
In test [6] the target is T2, Cysteinyl leukotriene receptor 1 (Cavia porcellus, UniProt Q2NNR5).
T2 sequence (Q2NNR5 whole entry): T1 sequence (whole entry)
The test can be described thus: Inhibitory activity of compound to block binding of [3H]leukotriene D4 to Cysteinyl leukotriene D4 receptor sites in homogenized guinea pig lung. In outline: (§5)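 Lung from male Hartley guinea pigs (400–500 g), homogenized in sucrose/Tris pH 7.5 with protease inhibitors; 30000g membrane pellet in 10 mM PIPES pH 7.5, 50 mM NaCl. Binding: Tyrode, 0.1% BSA, 1 mM glycine, 1 mM cysteine, 3.5 nM [3H]LTD4, 100–200 µg protein, 20 °C, 30 min; glass-fiber filtration. Nonspecific with 10^-6 M LTD4. Triplicate screen at 10 µM; IC50 by linear regression.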

The subject of test [7] is Cavia porcellus. The test is described as §3. The test is classed as functional, organism-based. In outline: as §4
Test [8] relates to Cavia porcellus. The test can be described thus: Inhibition of leukotriene D4 induced bronchoconstriction in anesthetized guinea pigs after intravenous administration. The class given is functional. The settings on record: read-out: ID50 (the source's name). A digest of the protocol: as §2
Test [9] concerns the target T1, Cysteinyl leukotriene receptor 1 (Cavia porcellus). The settings on record: Lung, 10 uM.
Test [10] has as its system Cysteinyl leukotriene receptor (Cavia porcellus). The test can be described thus: Inhibitory activity to block binding of [3H]leukotriene D4 to Cysteinyl leukotriene D4 receptor sites in homogenized guinea pig lung at 10 uM.
The species entered for test [11] is Rattus norvegicus. The test can be described thus: Inhibitory activity to inhibit Inophore-induced arachidonic acid metabolism (inhibition of LTB4 formation) in rat. The test is classed as functional, organism-based. A digest of the protocol:
(§6)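 Rat peritoneal macrophages adhered 90 min at 37 °C, labeled with [14C]arachidonic acid 90 min, washed. Compound 30 min at 37 °C, then A23187 0.5 µM for 20 min. LTB4 and PGE2 in medium by radioimmunoassay.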

Test [12] can be described thus: Inhibitory activity to inhibit Inophore-induced arachidonic acid metabolism (inhibition of PGE-2 formation) in rat. The class given is functional. A digest of the protocol: as §6
Test [13] concerns the target T1, Cysteinyl leukotriene receptor 1 (Cavia porcellus). The test can be described thus: Inhibitory activity of compound to block binding of radiolabeled leukotriene D4 to receptor sites in homogenized guinea pig lung at 10 uM. In outline: as §5
The test system of test [14] is Cysteinyl leukotriene receptor 1 (Cavia porcellus). The test can be described thus: Inhibitory activity of compound to block binding of radiolabeled Cysteinyl leukotriene D4 receptor sites in homogenized guinea pig lung at 10 uM.
Test [15] has as its target T1, Cysteinyl leukotriene receptor 1 (Cavia porcellus). The test can be described thus: Inhibition of leukotriene D4 induced bronchoconstriction in anesthetized guinea pigs after intravenous administration at a dose of 1 mg/kg. The class given is organism-based. The arrangement: dose 1 mg/kg.
The target is the same in test [16]. The test can be described thus: Inhibitory activity of compound to block binding of radiolabeled Cysteinyl leukotriene D4 receptor sites in homogenized guinea pig lung at 10 uM. A digest of the protocol: as §5
Test [17] shares this target. The description is as §1. Also on record: dose 10 mg/kg. The class given is organism-based. A digest of the protocol:
as §2

The target is the same in test [18]. The description is as §3. The settings on record: concentration not given here. A digest of the protocol:
as §4

The species named for test [19] is Cavia porcellus. The test can be described thus: In vitro activity to inhibit leukotriene D4 induced contraction of guinea pig trachea. The test is classed as functional. The note with it: read-out: pA2 (converted). A digest of the protocol:
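Guinea pig tracheal smooth muscle contracted by LTD4; pA2 and Schild slope reported.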

For test [20], the species on record is Cavia porcellus. The test can be described thus: In vitro activity to inhibit SRS-A induced contraction of guinea pig ileum.
The subject of test [21] is Cavia porcellus. The test can be described thus: In vivo guinea pig bronchoconstriction against leukotriene D4 when administered a compound dose (mg/kg) intravenously. The test is classed as functional. The note with it: Lung, iv, read-out: ID50 (the source's name). In outline: as §2
The test system of test [22] is Cavia porcellus. The test can be described thus: In vivo guinea pig bronchoconstriction against leukotriene C4 when administered a compound dose (mg/kg) intravenously. The test is classed as functional. The settings on record: Lung, iv, read-out: ID50 (the source's name).

Chain of Dual specificity calcium/calmodulin-dependent 3',5'-cyclic nucleotide phosphodiesterase 1A (P14100 whole entry): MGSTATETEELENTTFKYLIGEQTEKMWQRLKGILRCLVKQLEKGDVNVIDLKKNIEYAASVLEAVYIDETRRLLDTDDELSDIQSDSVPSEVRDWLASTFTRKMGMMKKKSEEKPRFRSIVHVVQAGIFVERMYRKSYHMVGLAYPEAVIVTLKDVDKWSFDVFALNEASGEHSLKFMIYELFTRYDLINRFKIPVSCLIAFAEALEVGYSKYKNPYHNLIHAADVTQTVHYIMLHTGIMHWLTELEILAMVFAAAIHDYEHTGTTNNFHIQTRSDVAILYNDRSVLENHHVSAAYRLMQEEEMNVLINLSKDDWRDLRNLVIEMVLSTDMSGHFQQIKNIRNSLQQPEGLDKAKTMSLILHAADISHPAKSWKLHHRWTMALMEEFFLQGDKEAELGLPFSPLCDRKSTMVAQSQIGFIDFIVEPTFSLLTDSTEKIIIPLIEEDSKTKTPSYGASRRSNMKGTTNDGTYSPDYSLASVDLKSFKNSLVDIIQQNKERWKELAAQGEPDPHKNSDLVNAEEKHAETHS

`CCCc1c(O)c(C(C)=O)cc(O)c1OCCCCCOc1cc2c(cc1C(C)=O)CCC(C(=O)O)O2` (stereo not drawn): in test [1], the Inhibition turned out to be 0%. In addition, in [2], the inhibition is 0%.

With `O=C(O)CCSC(SCCC(=O)O)c1ccccc1CCCCCCCCc1ccccc1`, the values for the Inhibition in test [1] and in [4] were 81% and 58%, respectively. For the same molecule, in test [3], the inhibition in vivo at 10 mg/kg worked out at 20%.

In the case of `Cn1c(=O)c2[nH]cnc2n(C)c1=O` [THEOPHYLLINE], in [5], the pIC50 is 3.30.

Take `CC(C)C(C)c1nc2c(=O)[nH]c(=O)[nH]c2[nH]1` (stereo not drawn): the pIC50 in test [5] is 4.00.

`CCCc1c(OCCCCCOc2cc3c(cc2C(C)=O)CCC(CCC)(C(=O)O)O3)ccc(C(C)=O)c1O` (stereo not drawn) showed a negative logarithm of the IC50 (pIC50) in test [6] of 5.70. This molecule registered an inhibition in vivo at 10 mg/kg in test [3] of 56%. Moreover, in [4], the Inhibition stood at 51%. The IC50 in [7] was 0.9 % conc. Further, in test [8], the ED50 came out at 8 mg/kg. For the same molecule, the inhibition in test [9] is 70%.

As to `CCCc1c(OCCCOc2cc3c(cc2C(C)=O)CCC(C(=O)O)O3)ccc(C(C)=O)c1O` (stereo not drawn), the pIC50 in test [6] was 5.22. In test [3], this molecule yielded an inhibition in vivo at 10 mg/kg of 35%. In [4], the Inhibition turned out to be 31%. In addition, the inhibition in [10] turned out to be 63%.

`CCCc1c(OCc2cccc(COc3cc4c(cc3C(C)=O)CCC(C(=O)O)O4)c2)ccc(C(C)=O)c1O` (stereo not drawn) gave a negative-log IC50 (pIC50) in [6] of 5.15. Besides, at 10 mg/kg the inhibition in vivo in test [3] was 20%. The molecule also came in with an Inhibition in test [4] of 28%. Also, the inhibition in [10] was 60%.

Regarding `CCCc1c(OCCCCCOc2cc3c(cc2C(C)=O)CCC(C(=O)O)C3)ccc(C(C)=O)c1O` (stereo not drawn), the pIC50 in test [6] was 5.15. The same molecule showed an inhibition in vivo at 10 mg/kg in test [3] of 51%. Besides, the ED50 in test [3] (read-out: ID50 (the source's name)) was found to be 10 mg/kg. In [4], this molecule gave an Inhibition of 23%. The molecule further displayed an inhibition in test [10] of 65%.

For `COc1ccc2c(c1)c(CC(=O)O)c(C)n2C(=O)c1ccc(Cl)cc1` [INDOMETHACIN], the pIC50 is 4.22 in test [11] and 7.00 in test [12].

`CCCc1c(OCCCCCCCOc2cc3c(cc2C(C)=O)CCC(C(=O)O)O3)ccc(C(C)=O)c1O` (stereo not drawn): the inhibition in test [13] and in [14] was 39% throughout. The molecule also came in with an Inhibition in [4] of 44%.

Take `CCCc1c(OCCCCCOc2cc3c(cc2C(C)=O)CCC(C(=O)O)O3)ccc(C=O)c1O` (stereo not drawn): the inhibition in [13] and in test [15] was 0% each time.

On to `CC(C)c1ccc2c(c1)c(SC(C)(C)C)c(CC(C)(C)C(=O)O)n2Cc1ccc(Cl)cc1`, for which the pIC50 in [11] was 6.70; in test [12], 5.30.

With `CCCCCCCCCCCCc1ccccc1C(SCCC(=O)O)SCCC(=O)O`, the figures for the inhibition in [16], in [17] and in test [18] were 24%, 29% and 39%, respectively.

On to `CCCc1c(OCCCCCOc2c(C(C)=O)cc3c(c2CCC)OC(C(=O)O)CC3)ccc(C(C)=O)c1O` (stereo not drawn), for which the inhibition in test [18] came to 44%.

In turn, `CCCc1c(OCCCCCCOc2cc3c(cc2C(C)=O)CCC(C(=O)O)O3)ccc(C(C)=O)c1O` (stereo not drawn) showed a pIC50 in test [6] of 5.30. This molecule displayed an inhibition in vivo at 10 mg/kg in test [3] of 66%. Moreover, the Inhibition in test [4] was determined as 36%. In addition, the ED50 in test [8] stood at 5 mg/kg. The inhibition in test [10] stood at 96%.

Consider `CCCc1c(OCCCCCOc2cc3c(cc2C(C)=O)CC[C@H](C(=O)O)O3)ccc(C(C)=O)c1O`, for which, in test [19], the Kb was 0.794 µM. For the same molecule, in [20], the pIC50 was 7.00. Besides, the ED50 in test [21] turned out to be 4 mg/kg; in [22] it was 6 mg/kg.
